A short description of data set [1]: Toxicity in BALB/c nu/nu mouse assessed as change in calcium level at 10 mg/kg, po administered daily for 7 days. It counts as organism-based. The following applies: in vivo, 168 h.
Data set [2] has as its target Centrosomal protein 43/RET (Homo sapiens) (UniProt P07949+O95684). As to the kind of experiment: Inhibition of FGFR1OP/RET isoform 9 (unknown origin) expressed in mouse NIH/3T3 cells assessed as reduction in RET phosphorylation at Y905 residue at 1 to 100 nM measured after 2 hrs by Western blot analysis. It counts as cell-based. In outline:
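Serum-starved RAT1 (RET point mutants) or NIH3T3 (RET rearrangements) cells expressing short RET-9 isoform, treated 2 h; 50 μg total lysate immunoblotted with anti-phospho-Y1062 and anti-phospho-Y905 RET antibodies, normalized to total RET; ECL detection. Compound from 50 mM DMSO stock diluted in growth medium.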
(In general: Immunoblotting shows a protein as a band on a membrane.)

The test system of data set [3] is Proto-oncogene tyrosine-protein kinase receptor Ret (Homo sapiens), P07949 [C634R]. As to the kind of experiment: Inhibition of RET isoform 9 C634R mutant (unknown origin) expressed in rat Rat1 assessed as reduction in RET phosphorylation at Y905 residue at 0.3 nM measured after 2 hrs by Western blot analysis. It counts as cell-based. The gist of the method:
(§1)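 RAT1 fibroblasts expressing RET-9 C634R, serum-starved, treated 2 h with 0.1–10.0 nM; 50 μg lysate blotted for RET pY905 and pY1062, normalized to total RET; ECL detection.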

For data set [4] the test system is unchanged. As to the kind of experiment: Inhibition of RET isoform 9 C634R mutant (unknown origin) expressed in rat Rat1 assessed as reduction in RET phosphorylation at Y905 residue at 3 nM measured after 2 hrs by Western blot analysis. It counts as cell-based. In outline:
as §1

The subject of data set [5] is Mus musculus. As to the kind of experiment: In vivo inhibition of RET isoform 9 C634Y mutant transfected in mouse NIH/3T3 cells implanted BALB/c nu/nu mouse assessed as reduction in SHC phosphorylation in tumor at 1 mg/kg, po administered once daily via gavage for 3 days measured 3 hrs post-last dose by Western blot analysis.
In data set [6] the target is Tyrosine-protein kinase Lyn (Homo sapiens) (UniProt P07948). As to the kind of experiment: Binding affinity to wild-type human partial length LYN (C219 to Q511 residues) expressed in bacterial expression system at 100 nM by Kinomescan method relative to control.
Sequence of Tyrosine-protein kinase Lyn (Homo sapiens) (P07948 2-512 limits assumed): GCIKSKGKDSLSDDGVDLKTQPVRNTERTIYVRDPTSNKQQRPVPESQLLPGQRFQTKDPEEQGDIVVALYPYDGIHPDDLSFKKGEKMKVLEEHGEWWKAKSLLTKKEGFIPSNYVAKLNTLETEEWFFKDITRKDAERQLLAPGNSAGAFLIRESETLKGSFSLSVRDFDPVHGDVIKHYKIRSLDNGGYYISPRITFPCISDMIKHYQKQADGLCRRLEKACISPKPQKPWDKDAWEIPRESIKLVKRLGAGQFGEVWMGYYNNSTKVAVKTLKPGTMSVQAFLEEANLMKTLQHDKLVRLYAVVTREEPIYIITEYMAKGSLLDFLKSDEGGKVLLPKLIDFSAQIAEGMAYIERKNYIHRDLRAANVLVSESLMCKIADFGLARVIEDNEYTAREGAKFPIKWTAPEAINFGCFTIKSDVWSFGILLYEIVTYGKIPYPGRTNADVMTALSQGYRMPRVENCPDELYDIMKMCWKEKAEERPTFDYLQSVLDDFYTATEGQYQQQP
For data set [7], the system named is Mus musculus. As to the kind of experiment: In vivo inhibition of RET isoform 9 C634R mutant transfected in mouse NIH/3T3 cells implanted BALB/c nu/nu mouse assessed as reduction in RET phosphorylation at Y1062 residue in tumor at 1 mg/kg, po administered once daily via gavage for 3 days measured 3 hrs post-last dose by Western blot analysis. It counts as functional, organism-based.

The test system of data set [8] is GTPase HRas (Homo sapiens), P01112 [G12V]. As to the kind of experiment: Inhibition of HRAS G12V mutant (unknown origin) expressed in mouse NIH/3T3 cells assessed as reduction in MAPK phosphorylation up to 100 nM measured after 2 hrs by Western blot analysis. Format: cell-based.
Sequence of GTPase HRas (Homo sapiens), P01112 [G12V] (P01112 whole entry G12V): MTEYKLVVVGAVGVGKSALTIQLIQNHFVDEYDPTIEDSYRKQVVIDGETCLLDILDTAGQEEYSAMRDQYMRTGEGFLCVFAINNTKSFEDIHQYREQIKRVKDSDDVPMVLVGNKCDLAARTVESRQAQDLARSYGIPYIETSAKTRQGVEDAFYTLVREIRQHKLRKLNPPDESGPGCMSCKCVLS
The target in data set [9] is T1, SHC-transforming protein 1 (Homo sapiens) (UniProt P29353).
T1 sequence (whole entry): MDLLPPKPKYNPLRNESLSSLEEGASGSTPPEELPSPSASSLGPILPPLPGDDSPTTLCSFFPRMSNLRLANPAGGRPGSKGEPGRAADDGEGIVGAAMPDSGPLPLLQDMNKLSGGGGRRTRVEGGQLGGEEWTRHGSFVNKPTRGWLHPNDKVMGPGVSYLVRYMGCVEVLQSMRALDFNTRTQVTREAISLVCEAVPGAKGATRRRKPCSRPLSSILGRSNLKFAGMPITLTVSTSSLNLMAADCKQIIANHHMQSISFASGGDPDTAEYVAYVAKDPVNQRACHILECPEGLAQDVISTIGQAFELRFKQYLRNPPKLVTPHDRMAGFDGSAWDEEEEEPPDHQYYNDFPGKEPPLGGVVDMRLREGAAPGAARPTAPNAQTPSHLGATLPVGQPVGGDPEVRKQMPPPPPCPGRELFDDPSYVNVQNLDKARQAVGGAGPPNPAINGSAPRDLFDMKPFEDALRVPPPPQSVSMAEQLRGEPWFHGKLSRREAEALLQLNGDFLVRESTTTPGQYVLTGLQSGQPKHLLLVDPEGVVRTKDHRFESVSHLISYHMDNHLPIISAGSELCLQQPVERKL
As to the kind of experiment: Effect on SHC phosphorylation in RET deficient human 8505C cells at 1 to 100 nM measured after 2 hrs by western blot analysis. It counts as cell-based.

In data set [10] the target is Coiled-coil domain-containing protein 6/Tyrosine-protein kinase receptor RET (Homo sapiens) (UniProt P07949+Q16204). As to the kind of experiment: Inhibition of CCDC6/RET in human TPC1 cells assessed as reduction in SHC phosphorylation at 0.3 to 30 nM measured after 2 hrs by Western blot analysis. It counts as cell-based.
Sequence of Coiled-coil domain-containing protein 6/Tyrosine-protein kinase receptor RET (Homo sapiens) (P07949 29-1114 limits assumed): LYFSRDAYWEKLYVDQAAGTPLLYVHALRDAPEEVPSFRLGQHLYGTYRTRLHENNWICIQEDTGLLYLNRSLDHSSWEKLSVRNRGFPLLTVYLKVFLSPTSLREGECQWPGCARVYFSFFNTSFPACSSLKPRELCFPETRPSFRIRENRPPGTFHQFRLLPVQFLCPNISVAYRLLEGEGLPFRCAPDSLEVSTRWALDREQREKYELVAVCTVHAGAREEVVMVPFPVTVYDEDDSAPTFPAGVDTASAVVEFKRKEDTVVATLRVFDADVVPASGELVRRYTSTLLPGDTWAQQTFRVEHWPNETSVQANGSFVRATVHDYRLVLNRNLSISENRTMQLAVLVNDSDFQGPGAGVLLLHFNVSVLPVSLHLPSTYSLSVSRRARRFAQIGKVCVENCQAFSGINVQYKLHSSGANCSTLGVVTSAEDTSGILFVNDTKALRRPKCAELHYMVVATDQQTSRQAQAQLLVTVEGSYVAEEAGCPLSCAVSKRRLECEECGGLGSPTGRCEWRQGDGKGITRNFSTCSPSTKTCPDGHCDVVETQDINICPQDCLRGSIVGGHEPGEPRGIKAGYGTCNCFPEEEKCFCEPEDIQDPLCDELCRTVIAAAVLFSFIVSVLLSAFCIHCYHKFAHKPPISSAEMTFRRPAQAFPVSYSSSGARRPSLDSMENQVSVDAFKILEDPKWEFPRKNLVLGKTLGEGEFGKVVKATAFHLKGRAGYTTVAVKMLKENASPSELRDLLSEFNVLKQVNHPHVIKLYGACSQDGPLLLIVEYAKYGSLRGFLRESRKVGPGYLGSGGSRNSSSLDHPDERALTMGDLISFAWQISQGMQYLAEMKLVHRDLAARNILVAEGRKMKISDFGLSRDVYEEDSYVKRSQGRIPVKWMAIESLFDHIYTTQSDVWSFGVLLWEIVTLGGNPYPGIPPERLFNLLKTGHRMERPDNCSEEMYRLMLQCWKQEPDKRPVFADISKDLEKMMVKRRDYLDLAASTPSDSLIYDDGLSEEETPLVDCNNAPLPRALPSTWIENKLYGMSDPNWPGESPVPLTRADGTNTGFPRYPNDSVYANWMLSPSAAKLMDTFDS
Sequence of Coiled-coil domain-containing protein 6/Tyrosine-protein kinase receptor RET (Homo sapiens) (Q16204 2-474 partner limits assumed): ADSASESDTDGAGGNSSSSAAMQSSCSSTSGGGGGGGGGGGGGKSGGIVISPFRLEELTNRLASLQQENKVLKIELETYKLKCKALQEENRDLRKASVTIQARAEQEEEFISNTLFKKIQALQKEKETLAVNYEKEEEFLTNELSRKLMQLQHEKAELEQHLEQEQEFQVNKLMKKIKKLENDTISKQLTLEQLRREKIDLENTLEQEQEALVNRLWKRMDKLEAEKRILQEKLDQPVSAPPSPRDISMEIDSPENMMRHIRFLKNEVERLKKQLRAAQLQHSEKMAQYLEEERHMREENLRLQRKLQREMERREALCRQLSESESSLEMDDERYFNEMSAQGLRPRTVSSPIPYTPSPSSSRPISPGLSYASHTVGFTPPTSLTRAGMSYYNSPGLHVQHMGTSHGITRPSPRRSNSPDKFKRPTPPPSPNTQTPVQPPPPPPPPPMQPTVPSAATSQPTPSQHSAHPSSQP

Active and inactive are the calls of the source. The calls are words filed in the database; no cut-off is given here. Where only a bound is given, the exact number is not on record here.

The term inhibition denotes the drop in the measured response relative to a control, in per cent.

Sequence of Proto-oncogene tyrosine-protein kinase receptor Ret (Homo sapiens), P07949 [C634R] (P07949 whole entry C634R, canonical isoform): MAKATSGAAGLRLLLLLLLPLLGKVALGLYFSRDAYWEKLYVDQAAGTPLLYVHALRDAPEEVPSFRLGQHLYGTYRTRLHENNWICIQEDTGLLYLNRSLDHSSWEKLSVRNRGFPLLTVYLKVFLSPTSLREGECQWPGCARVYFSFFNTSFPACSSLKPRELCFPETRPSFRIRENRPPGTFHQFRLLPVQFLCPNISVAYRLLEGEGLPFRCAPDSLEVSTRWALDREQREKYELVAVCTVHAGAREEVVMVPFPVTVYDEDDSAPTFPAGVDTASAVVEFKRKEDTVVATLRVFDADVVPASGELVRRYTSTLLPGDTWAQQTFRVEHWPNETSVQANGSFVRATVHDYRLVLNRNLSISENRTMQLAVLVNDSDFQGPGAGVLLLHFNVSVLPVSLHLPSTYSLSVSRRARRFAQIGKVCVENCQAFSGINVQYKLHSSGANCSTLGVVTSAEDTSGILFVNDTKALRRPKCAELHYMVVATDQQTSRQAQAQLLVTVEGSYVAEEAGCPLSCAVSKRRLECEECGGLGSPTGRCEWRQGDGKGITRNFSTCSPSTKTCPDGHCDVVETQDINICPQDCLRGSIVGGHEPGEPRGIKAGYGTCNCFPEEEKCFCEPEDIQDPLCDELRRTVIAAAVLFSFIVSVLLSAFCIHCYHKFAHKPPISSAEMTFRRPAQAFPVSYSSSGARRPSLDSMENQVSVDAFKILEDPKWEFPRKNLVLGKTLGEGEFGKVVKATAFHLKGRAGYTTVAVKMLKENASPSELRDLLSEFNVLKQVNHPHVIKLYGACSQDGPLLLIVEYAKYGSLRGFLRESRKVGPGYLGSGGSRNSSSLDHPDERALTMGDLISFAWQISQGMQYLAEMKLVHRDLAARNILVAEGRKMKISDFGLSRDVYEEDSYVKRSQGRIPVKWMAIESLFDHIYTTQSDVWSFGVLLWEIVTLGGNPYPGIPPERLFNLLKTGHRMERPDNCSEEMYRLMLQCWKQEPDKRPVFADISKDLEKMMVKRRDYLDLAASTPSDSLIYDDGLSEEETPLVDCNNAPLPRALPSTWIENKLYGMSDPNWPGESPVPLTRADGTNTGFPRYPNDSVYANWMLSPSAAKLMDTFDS
Sequence of Centrosomal protein 43/RET (Homo sapiens) (O95684 whole entry, looked up, canonical isoform): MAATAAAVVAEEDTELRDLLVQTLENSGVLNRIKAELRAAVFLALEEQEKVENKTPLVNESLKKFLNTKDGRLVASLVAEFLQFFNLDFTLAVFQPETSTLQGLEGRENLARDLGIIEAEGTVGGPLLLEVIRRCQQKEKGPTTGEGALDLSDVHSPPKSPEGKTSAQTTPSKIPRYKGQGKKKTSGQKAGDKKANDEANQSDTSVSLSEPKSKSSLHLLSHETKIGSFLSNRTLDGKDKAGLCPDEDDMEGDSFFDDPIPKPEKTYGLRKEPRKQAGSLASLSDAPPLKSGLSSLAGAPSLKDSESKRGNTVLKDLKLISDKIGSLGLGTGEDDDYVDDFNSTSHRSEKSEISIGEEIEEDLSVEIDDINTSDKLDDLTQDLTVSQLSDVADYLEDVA
Sequence of Centrosomal protein 43/RET (Homo sapiens) (P07949 whole entry, looked up, canonical isoform): as the sequence (P07949 whole entry C634R, canonical isoform) above, with R634C counted along it

As to `CC(C)(C)c1cc(NC(=O)Cc2ccc(-n3cnc4cc(-c5ccc(S(C)(=O)=O)cc5)ccc43)cc2)no1`, the values for the Activity entry in data set [1] and in data set [6] were “Non-Toxic” and above 90%, respectively. Besides, the inhibition entry (in data set [2]; in data set [3]; with Mus musculus [5]; in the data set on Mus musculus [7]; in data set [10]) was “Active” each time. In addition, the inhibition in data set [4] came to 100%. The inhibition result in data set [8] was “inactive”. In addition, the result in [9] was inactive.

The values above are taken from ChEMBL document CHEMBL4354879, “Bioisosteric Discovery of NPA101.3, a Second-Generation RET/VEGFR2 Inhibitor Optimized for Single-Agent Polypharmacology” (J Med Chem, 2020).
